Screening data: PubChem BioAssay, Broad Institute
Ecoli rRNA inh: selective bacterial rRNA inhibition in E. coli | 350,000 compounds, 1.6% hits | GFP signal change (wild-type ribosome), % (no concentration beside the values) | AID 720706 | E. coli WT GFP vs humanized-ribosome RFP mutants, fluorescence, 24 h; hits give low values; DMSO median 0, no signal -100;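 active means significant combined selectivity score with lowered wild-type GFP, culture density cut under 30%, mutant RFP and density less affected; inactive means any of these conditions unmet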
PvdQ acylase: P. aeruginosa PvdQ acylase inhibition; purified PvdQ acylase, fluorescence plate reader; AID 488965; 340,000 compounds, 0.063% hits; inhibition, % at 10 µM; in the data active means inhibition above about 30%, passing the limit was not always enough;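 further: 0% = vehicle neutral wells and 100% = reference inhibitor wells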
SR-BI uptake up: SR-BI HDL lipid transfer activation; CHO ldlA[mSR-BI] cells, DiI-HDL uptake fluorescence, 3 h; 100 = double the neutral-control signal; activation, % at 12.5 µM; 320,000 compounds, 0.096% hits; AID 504775;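 active means mean replicate activation of at least 60% and every replicate at or above 60%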;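 further: 0% = median plate neutral-control signal and 100% = twice that signal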
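Test system: SR-BI-overexpressing, LDLR-lacking CHO cells. Measured by: DiI fluorescence, bottom read. Medium: Ham's F12 with 0.5% BSA, HEPES 25 mM, pH 7.4. Timing: 3 h uptake period with compound, 37 °C.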
SR-BI HDL uptake: inhibitors of mouse SR-BI mediated HDL lipid uptake; 320,000 compounds, 0.96% hits; Q61009; inhibition, % at 12.5 µM; ldlA[mSR-BI] CHO cells, DiI-HDL uptake fluorescence, 3 h;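 active means mean replicate inhibition of at least 70% and a set share of replicates each scoring 70 or more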;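 further: 0% = median of neutral control wells and 100% = median of positive control wells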
Target sequence (Q61009 whole entry, looked up): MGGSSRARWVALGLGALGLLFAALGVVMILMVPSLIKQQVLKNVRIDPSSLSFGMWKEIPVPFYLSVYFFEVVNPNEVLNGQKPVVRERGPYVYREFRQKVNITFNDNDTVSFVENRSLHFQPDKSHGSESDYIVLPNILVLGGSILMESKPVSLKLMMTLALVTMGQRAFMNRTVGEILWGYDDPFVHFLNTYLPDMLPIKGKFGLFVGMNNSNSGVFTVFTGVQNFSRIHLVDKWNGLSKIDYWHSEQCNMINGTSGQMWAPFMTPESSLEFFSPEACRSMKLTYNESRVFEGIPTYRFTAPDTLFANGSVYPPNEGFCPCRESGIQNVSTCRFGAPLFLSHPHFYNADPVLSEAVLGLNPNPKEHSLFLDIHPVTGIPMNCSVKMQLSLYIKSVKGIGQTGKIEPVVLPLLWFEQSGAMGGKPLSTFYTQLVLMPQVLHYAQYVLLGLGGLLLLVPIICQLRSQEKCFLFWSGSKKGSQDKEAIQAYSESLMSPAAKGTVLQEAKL
Xi reactivation: activators of X-chromosome reactivation in mouse fibroblasts. XiGFP mouse fibroblasts, % GFP-positive cells imaging, 3 d; cells co-treated with 5-aza-dC sensitizer; scaled so ellipticine positive control = 100%. activation, % at 7.58 µM. 360,000 compounds, 0.055% hits. AID 743238;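 active means mean normalized replicate activation at least 10% and every replicate at or above 10%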;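 further: 0% = median of on-plate neutral control wells and 100% = ellipticine 6 µM median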
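Material: XiGFP fibroblasts, SV40-immortalized; Buffer or medium: DMEM containing 5-aza-dC; Compound dosing: single point; Times: 3 days compound exposure.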
dFosB act: enhances mouse delta FosB homodimer DNA binding. 340,000 compounds, 0.99% hits. purified delta FosB, TAMRA-CDK5 oligo fluorescence polarization; percent of positive-control signal above neutral wells. activation, % at 25 µM;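 active means mean activation above about 17%, with every replicate also reaching it, limit read from the data, passing the limit was not always enough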
* = called active by the depositor; . = no result shown. Rows were chosen to be rich in hits. Some 2.6% of all compounds tested hit in one or more screens of this group.

SMILES	Ecoli rRNA inh	PvdQ acylase	SR-BI uptake up	SR-BI HDL uptake	Xi reactivation	dFosB act
C=CCNC(=O)CN(c1cc(Cl)ccc1OC)S(=O)(=O)c1ccc(C)c([N+](=O)[O-])c1	18	-11	3	-3	0	-4
CCOC(=O)Cc1csc(NC(=O)Cc2ccc(Cl)cc2)n1	-22*	-15	-3	3	0	-6
O=S1(=O)c2c(F)cccc2O[C@@H](COCc2ccccc2)CN1CCc1ccc(F)cc1	25	-13	-38	38	0	-2
O=c1[nH]nc(-c2ccc(F)cc2)cc1Cc1cccs1	-20*	-1	1	-1	0	-3
Cc1ccc(-n2c(Cc3ccccc3)n[nH]c2=S)cc1	.	-8	13	-13	.	0
CCCCc1c(-c2ccccc2OC)ncn1Cc1cccc(C)c1	-56	.	.	.	0	.
N#C/C(=C\c1cn(Cc2ccccc2)c2ccccc12)C(=O)NCc1ccco1	.	2	-28	28	1	8
COc1cc(/C=N/NC(=O)c2cc(C)oc2C)ccc1OCc1ccccc1	.	-3	-79	79*	0	13
N=c1c2c3c(sc2ncn1Nc1ccccc1)CCC3	-17*	.	.	.	0	.
O=C(CCn1c(=O)c2ccccc2n(Cc2cccnc2)c1=O)NCc1ccc2c(c1)OCO2	.	1	40	-40	.	-5
COc1ccc(C(=O)Nc2nc(-c3cccs3)cs2)cc1	.	-3	-41	41	.	3
Cc1ccc(NC(=O)Cn2nnc3ccccc32)c(C)c1	0	0	-2	2	0	9
CCN1CCN(S(=O)(=O)c2ccc(C(=O)Nc3sc4c(c3C(N)=O)CCN(CC)C4)cc2)CC1	0	-6	4	-4	54*	-7
COC(=O)[C@@H]1[C@@H](CO)[C@@H]2Cn3c(ccc(-c4ccccc4)c3=O)[C@@H]2N1Cc1ccccn1	0	.	.	.	0	.
CCN(CC)C(=O)C1=C(C)N(CCC2=CCCCC2)C(=O)C(CC(=O)NCc2cccc3ccccc23)C1 (configuration not stated)	.	.	.	.	0	.
CC1(C)CC(CC(=O)NC(=S)Nc2ccc([N+](=O)[O-])cc2)C(=O)O1 (configuration not stated)	.	-4	-90	90*	.	-13
CCc1ccc(/C=C2/SC(=S)N(CC(=O)Nc3nc4ccccc4s3)C2=O)cc1	.	-12	-1	1	.	28*
COc1ccccc1N(C)S(=O)(=O)c1ccc(C(=O)NC(C)(C)C)cc1	.	-5	-26	26	.	-6
Nc1ccc(Cn2ccc3c4c(N)nc(N)nc4ccc32)cc1	-57	10	8	-8	1	158*
Cc1ccc(C(=O)N/C(=C/c2ccc(-c3cccc([N+](=O)[O-])c3)o2)C(=O)NC(C)C)cc1	.	0	-83	83*	.	-8
Cn1c(NCCCN2CCOCC2)nc2c1c(=O)n(Cc1ccc(Cl)cc1Cl)c(=O)n2C	.	-21	-6	6	.	-1
O=C(CCCN1C(=O)/C(=C/c2cccc(Br)c2)SC1=S)Nc1cccnc1	-16	-12	-20	20	0	22*
O=C(Nc1ccccc1)Nc1nc(-c2ccc(Cl)cc2)cs1	-18*	13	-38	38	0	3
CC1(C2CC2)NC(=O)N(CC(=O)Nc2cc(S(=O)(=O)N3CCCCC3)ccc2Cl)C1=O (configuration not stated)	-1	6	-29	29	0	-5
Cc1cc(Nc2cccc(Cl)c2)c2ccccc2n1	15	2	-20	20	0	-13
SMILES	Ecoli rRNA inh	PvdQ acylase	SR-BI uptake up	SR-BI HDL uptake	Xi reactivation	dFosB act
CCOC(=O)c1c(C)oc2ccc(NS(=O)(=O)c3cccs3)cc12	-30*	-18	-12	12	.	-3
Cc1nc(N2CCN(C)CC2)c2c(C)c(C(=O)Nc3ccc(C)c(F)c3)sc2n1	.	-12	-38	38	.	-10
CCC(C(=O)NC1C(=O)N2C(C(=O)O)=C(CSc3nnc(C)s3)CSC12)c1ccccc1 (configuration not stated)	12	-9	74*	-74	0	-4
CN(C)CCNc1oc(COc2ccc(-c3ccccc3)cc2)nc1C#N	-36*	-11	-3	3	.	7
CC1CCc2sc(C(=O)NN=C3CCC(c4ccccc4)CC3)cc2C1 (configuration not stated)	-7	-8	0	0	0	-8
CC(C)C[C@@H](C)C(=O)N(Cc1ccccc1)c1ccccc1	-35*	-4	15	-15	0	3
Cc1ccc(C(=O)NC(=S)NNC(=O)c2ccccc2O)cc1	-5	-10	-112	112*	0	-6
O=C(O)c1ccc(Cn2cnc3scc(-c4ccccc4)c3c2=O)cc1	-12	-8	12	-12	0	-6
Oc1ccc(-c2sc(Nc3ccccc3)n[n+]2-c2ccc(F)cc2)cc1	4	-3	33	-33	0	2
C/C(=N\NC(=O)c1ccc(CSc2nncn2C)cc1)c1ccc2ccccc2c1	-3	-14	13	-13	0	9
c1ccc(CN2CCC(Nc3nc(-c4cccnc4)nc4ccccc34)CC2)cc1	-33*	11	-21	21	0	-44
O=C(COC(=O)c1ccccc1NC(=O)c1ccco1)NCC1CCCCC1	.	-8	-14	14	.	8
COc1ccccc1NC(=O)CSc1ccc(-c2cccs2)nn1	-27*	-10	4	-4	1	-16
CN(C)CCN(C(=O)c1ccc2ccccc2c1)c1nc2cc3c(cc2s1)OCO3	-8	.	.	.	0	.
O=C(Nc1ccccc1)c1ccccc1OCc1ccc(F)cc1	9	-5	-74	74*	0	-1
COc1cc2c(cc1OC)C(C)N(C(=O)c1cccs1)CC2 (configuration not stated)	-3	-21	32	-32	0	5
C=CCn1c(SCC(C)=O)nc2sc3c(c2c1=O)CCC3	1	-4	-8	8	0	10
Cc1ccc(-c2csc(NC(=O)C3CCN(S(=O)(=O)c4cccs4)CC3)n2)cc1	.	-7	-25	25	0	-2
Cc1cc(C)n(-c2ccc(NC(=O)C3CCCCN3Cc3cccc4c3OCO4)cc2)n1 (configuration not stated)	-23	-20	-89	89*	1	-1
